Test results as given in ChEMBL document CHEMBL3232767, “Synthesis of the antiproliferative agent hippuristanol and its analogues from hydrocortisone via Hg(II)-catalyzed spiroketalization: structure-activity relationship” (J Med Chem, 2014).
Activity calls are given as the source filed them. The calls are words filed in the database; no cut-off is given here.

Species on record: Oryctolagus cuniculus
Assay: Inhibition of translation in rabbit reticulocyte lysates using SP6 RNA polymerase at 10 uM by FF/HCV/Ren reporter gene assay
Format: functional
How it was run: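 Bicistronic mRNA (cap-dependent FF, HCV IRES-driven Ren as internal standard) translated in vitro at 4 ng/μL in rabbit reticulocyte lysate; compounds at 10 μM final vs 0.5% DMSO vehicle; anisomycin as control. FF and Ren luciferase read by luminometer, normalized to vehicle set at 1; duplicates averaged, error of the mean given.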

Row | Structure (SMILES) | inhibition
1 | C[C@H]1C[C@]2(O[C@H]3C[C@H]4[C@@H]5CC[C@H]6C[C@H](O)CC[C@]6(C)[C@H]5[C@@H](O)C[C@]4(C)[C@H]3[C@@]2(C)O)OC1(C)C | Active
2 | C[C@H]1C[C@@]2(O[C@H]3C[C@H]4[C@@H]5CC[C@H]6C[C@@H](O)CC[C@]6(C)[C@H]5[C@@H](O)C[C@]4(C)[C@H]3[C@@]2(C)O)OC1(C)C | inactive
3 | C[C@H]1C[C@]2(O[C@H]3C[C@H]4[C@@H]5CC[C@H]6C[C@H](O)CC[C@]6(C)[C@H]5[C@@H](O)C[C@]4(C)[C@H]3C2=O)OC1(C)C | inactive
4 | C[C@H]1C[C@]2(O[C@H]3C[C@H]4[C@@H]5CC[C@H]6C[C@H](O)CC[C@]6(C)[C@H]5[C@@H](O)C[C@]4(C)[C@H]3[C@H]2O)OC1(C)C | inactive
5 | C[C@H]1C[C@@]2(O[C@H]3C[C@H]4[C@@H]5CC[C@H]6C[C@H](O)CC[C@]6(C)[C@H]5[C@@H](O)C[C@]4(C)[C@H]3[C@H]2O)OC1(C)C | inactive
6 | COc1ccc(C[C@H]2NC[C@H](O)[C@H]2OC(C)=O)cc1 | Active
7 | C[C@H]1C[C@@]2(O[C@H]3C[C@H]4[C@@H]5CC[C@H]6C[C@H](N)CC[C@]6(C)[C@H]5[C@@H](O)C[C@]4(C)[C@H]3[C@@]2(C)O)OC1(C)C | inactive
8 | CC[C@@]1(O)[C@H]2[C@H](C[C@H]3[C@@H]4CC[C@H]5C[C@H](O)CC[C@]5(C)[C@H]4[C@@H](O)C[C@@]32C)O[C@]12C[C@H](C)C(C)(C)O2 | inactive
9 | CC[C@@]1(O)[C@H]2[C@H](C[C@H]3[C@@H]4CC[C@H]5C[C@H](O)CC[C@]5(C)[C@H]4[C@@H](O)C[C@@]32C)O[C@@]12C[C@H](C)C(C)(C)O2 | inactive
10 | C[C@H]1C[C@@]2(O[C@H]3C[C@H]4[C@@H]5CC[C@H]6C[C@H](O)CC[C@]6(C)[C@H]5[C@@H](O)C[C@]4(C)[C@H]3[C@@]2(C)O)OC1(C)C | Active
11 | C[C@H]1C[C@]2(O[C@H]3C[C@H]4[C@@H]5CC[C@H]6C[C@H](O)CC[C@]6(C)[C@H]5[C@@H](O)C[C@]4(C)[C@H]3[C@]2(O)CO)OC1(C)C | inactive
